The record followed here is ChEMBL document CHEMBL1828592, “Synthesis and anti-microbial activity of some 1- substituted amino-4,6-dimethyl-2-oxo-pyridine-3-carbonitrile derivatives” (2011).

Calls of active or inactive are those of the source. No cut-off for these calls is given here.

Test [1] has as its system Staphylococcus aureus. The test can be described thus: Antibacterial activity against Staphylococcus aureus RCMB 000106 at 10 mg/ml after 24 hrs by diffusion agar technique. In kind it is functional. Conditions: for zone of inhibition at 10000 µg/mL: RCMB 000106, 24 h, read-out: IZ. In outline: (§1)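 Agar well diffusion: 24 h bacterial culture pellets (approx. 10^4–10^6 CFU/mL) spread on nutrient agar, pH 7.0. Wells (6 mm) loaded with 100 μL sample at 10 mg/mL in DMSO; DMSO control. Incubated 37 °C, 24 h. Inhibition zone (mm, beyond well) measured three times by caliper and averaged; three runs per strain; mean ± SD.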

In test [2] the test system is Bacillus subtilis. The test can be described thus: Antibacterial activity against Bacillus subtilis RCMB 000107 at 10 mg/ml after 24 hrs by diffusion agar technique. In kind it is functional. Conditions: for zone of inhibition at 10000 µg/mL: RCMB 000107, 24 h, read-out: IZ. The gist of the method:
as §1

The test system of test [3] is Pseudomonas aeruginosa. Nature of the test: Antibacterial activity against Pseudomonas aeruginosa RCMB 000102 at 10 mg/ml after 24 hrs by diffusion agar technique. Type of test: functional. Conditions: for zone of inhibition at 10000 µg/mL: RCMB 000102, 24 h, read-out: IZ. In outline: as §1
Test [4] concerns Escherichia coli. Nature of the test: Antibacterial activity against Escherichia coli RCMB 000103 at 10 mg/ml after 24 hrs by diffusion agar technique. Type of test: functional. The settings on record: for zone of inhibition at 10000 µg/mL: RCMB 000103, 24 h, read-out: IZ. The gist of the method: as §1
A further test concerns Aspergillus fumigatus. Nature of the test: Antifungal activity against Aspergillus fumigatus RCMB 002003 at 10 mg/ml after 3 to 4 days by agar well diffusion method. In kind it is functional. Conditions: for zone of inhibition at 10000 µg/mL: read-out: IZ. The gist of the method: (§2)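 Patient-isolated fungi, purified by single-spore isolation, were grown 3–4 days in Sabouraud dextrose broth to about 10^5 CFU/mL. 0.1 mL was spread on Sabouraud dextrose agar. Wells were sealed at the bottom with 0.8% soft agar and loaded with 100 μL sample (10 mg/mL, DMSO); DMSO was the control. Incubated 30 °C, 3–4 days. Zone read three times by caliper and averaged; mean ± SD.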

A further test relates to Geotrichum candidum. Nature of the test: Antifungal activity against Geotrichum candidum RCMB 052006 at 10 mg/ml after 3 to 4 days by agar well diffusion method. In kind it is functional. Conditions: for zone of inhibition at 10000 µg/mL: read-out: IZ. The gist of the method: as §2
A general note: A growth-free zone around the sample is the usual read-out of agar diffusion tests.

The test system of the next test is Candida albicans. The test can be described thus: Antifungal activity against Candida albicans RCMB 005002 at 10 mg/ml after 3 to 4 days by agar well diffusion method. Type of test: functional. Conditions: for zone of inhibition at 10000 µg/mL: read-out: IZ. In outline:
as §2

Test [5] concerns Syncephalastrum racemosum. Nature of the test: Antifungal activity against Syncephalastrum racemosum RCMB 005003 at 10 mg/ml after 3 to 4 days by agar well diffusion method. In kind it is functional, organism-based. The gist of the method: as §2
The subject of test [6] is Staphylococcus aureus. The test can be described thus: Antibacterial activity against Staphylococcus aureus RCMB 000106 at 30 ug/ml after 24 hrs by diffusion agar technique. Type of test: functional. Conditions: RCMB 000106, 24 h, read-out: IZ. In outline:
(§3)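 Reference antibiotic tested at 30 μg/mL, 100 μL per 6 mm well in agar diffusion on nutrient agar (pH 7.0) seeded with approx. 10^4–10^6 CFU/mL bacteria. Incubated 37 °C for 24 h. Inhibition zone beyond well diameter (mm) read by caliper in triplicate and averaged; mean ± SD.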

Test [7] concerns Bacillus subtilis. The test can be described thus: Antibacterial activity against Bacillus subtilis RCMB 000107 at 30 ug/ml after 24 hrs by diffusion agar technique. In kind it is functional. The settings on record: RCMB 000107, 24 h, read-out: IZ. In outline: as §3
In test [8] the test system is Pseudomonas aeruginosa. The test can be described thus: Antibacterial activity against Pseudomonas aeruginosa RCMB 000102 at 30 ug/ml after 24 hrs by diffusion agar technique. The settings on record: RCMB 000102, 24 h, read-out: IZ. In kind it is functional. In outline: as §3
The test system of test [9] is Escherichia coli. The test can be described thus: Antibacterial activity against Escherichia coli RCMB 000103 at 30 ug/ml after 24 hrs by diffusion agar technique. The settings on record: RCMB 000103, 24 h, read-out: IZ. In kind it is functional. The gist of the method:
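Agar well diffusion on nutrient agar (pH 7.0) spread with centrifuged bacterial pellets from a 24 h culture, about 10^4–10^6 CFU/mL. Wells receive 100 µL of sample in DMSO: tested samples at 10 mg/mL, standard antibiotic at 30 μg/mL, DMSO as control. Incubation is 37 °C for 24 h. Inhibition zone in mm beyond the 6 mm well is measured three times by caliper and averaged. Three runs, mean ± SD.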

Consider `Cc1cc(C)n(N2C(=O)c3ccccc3C2=O)c(=O)c1C#N`, for which the zone of inhibition at 10000 µg/mL is 24.4 mm with Staphylococcus aureus [1]; 25.4 mm in the test with Bacillus subtilis [2]; 10.8 mm in the test with Escherichia coli [4]; 19.2 mm in the test with Aspergillus fumigatus; 21.4 mm in the test with Geotrichum candidum; 18.2 mm in the test with Candida albicans. Also, the “inhibition zone (IZ)” value (with Pseudomonas aeruginosa [3]; in test [5]) was “inactive” in each case.
Take `Cc1cc(C)n(NC(=O)Nc2ccccc2)c(=O)c1C#N`: the zone of inhibition at 10000 µg/mL worked out at 7.2 mm in the test with Staphylococcus aureus [1]; 10.4 mm with Bacillus subtilis [2]; 11.4 mm in the test on Escherichia coli [4]; 9.2 mm in the test on Aspergillus fumigatus; 10.4 mm in the test with Geotrichum candidum; 7.4 mm with Candida albicans. Also, the “inhibition zone (IZ)” value (in the test on Pseudomonas aeruginosa [3]; in [5]) was “inactive” in each case.
On to `Cc1cc(C)n(NC(=O)C(=O)CC(=O)c2cc3ccccc3o2)c(=O)c1C#N`, for which the figures for the zone of inhibition at 10000 µg/mL with Staphylococcus aureus [1], in the test with Bacillus subtilis [2] and in the test on Escherichia coli [4] were 20.4 mm, 21.8 mm and 7.4 mm, respectively. The “inhibition zone (IZ)” value (with Pseudomonas aeruginosa [3]; with Aspergillus fumigatus; with Geotrichum candidum; with Candida albicans; in [5]) was “inactive” in each case.
Consider `Cc1cc(C)n(N2C(=O)c3c(Br)c(Br)c(Br)c(Br)c3C2=O)c(=O)c1C#N`, for which the zone of inhibition at 10000 µg/mL with Staphylococcus aureus [1] amounted to 26.4 mm; with Bacillus subtilis [2] it was 26.4 mm; in the test on Escherichia coli [4], 12.6 mm; in the test on Aspergillus fumigatus it was 22.5 mm; in the test on Geotrichum candidum, 23.5 mm; in the test with Candida albicans it was 20.2 mm. The “inhibition zone (IZ)” value (in the test on Pseudomonas aeruginosa [3]; in test [5]) was “inactive” throughout.
As to `Cc1cc(C)n(/N=C/c2ccc(F)cc2)c(=O)c1C#N`, the results for the zone of inhibition at 10000 µg/mL with Staphylococcus aureus [1] and in the test on Bacillus subtilis [2] were 14.9 mm and 15.2 mm, respectively. Besides, the “inhibition zone (IZ)” value (in the test with Pseudomonas aeruginosa [3]; in the test on Escherichia coli [4]; with Aspergillus fumigatus; in the test with Geotrichum candidum; in the test with Candida albicans; in [5]) was “inactive” each time.
As to `Cc1cc(C)n(/N=C/c2cn(-c3ccccc3)nc2-c2cc3ccccc3o2)c(=O)c1C#N`, the zone of inhibition at 10000 µg/mL was 21.2 mm with Staphylococcus aureus [1]; 23.2 mm in the test with Bacillus subtilis [2]; 11.5 mm with Escherichia coli [4]; 14.2 mm in the test with Aspergillus fumigatus; 16.5 mm in the test with Geotrichum candidum; 15.5 mm in the test with Candida albicans. In addition, the “inhibition zone (IZ)” value (with Pseudomonas aeruginosa [3]; in test [5]) was “inactive” throughout.
Regarding `Cc1cc(C)n(N/C=C(\Nn2c(C)cc(C)c(C#N)c2=O)c2ccccc2)c(=O)c1C#N`, the zone of inhibition at 10000 µg/mL amounted to 15 mm in the test on Staphylococcus aureus [1]; 13.5 mm in the test with Bacillus subtilis [2]; 11.5 mm in the test with Escherichia coli [4]; 10 mm in the test with Aspergillus fumigatus; 12 mm with Geotrichum candidum; 11 mm with Candida albicans. The “inhibition zone (IZ)” value (in the test with Pseudomonas aeruginosa [3]; in test [5]) was “inactive” each time.
For `CN[C@@H]1[C@H](O[C@H]2[C@H](O[C@H]3[C@H](O)[C@@H](O)[C@H](N=C(N)N)[C@@H](O)[C@@H]3N=C(N)N)O[C@@H](C)[C@]2(O)C=O)O[C@@H](CO)[C@H](O)[C@H]1O` [STREPTOMYCIN], the zone of inhibition at 30 µg/mL with Staphylococcus aureus [6] amounted to 25 mm; with Bacillus subtilis [7], 29 mm; in the test with Pseudomonas aeruginosa [8], 24 mm; with Escherichia coli [9], 25 mm.
For the compound `Cc1cc(C)n(/N=C/c2cccs2)c(=O)c1C#N`, the zone of inhibition at 10000 µg/mL was 14 mm with Staphylococcus aureus [1]; 14 mm with Pseudomonas aeruginosa [3]; 11 mm in the test on Aspergillus fumigatus; 13 mm in the test with Geotrichum candidum; 12 mm in the test with Candida albicans. The “inhibition zone (IZ)” value (in the test on Bacillus subtilis [2]; in the test with Escherichia coli [4]; in [5]) was “inactive” each time.
For `Cc1cc(C)n(NC(=S)Nc2ccccc2)c(=O)c1C#N`, the zone of inhibition at 10000 µg/mL with Staphylococcus aureus [1] was found to be 15 mm; in the test on Bacillus subtilis [2] it was 13.5 mm; in the test with Aspergillus fumigatus, 10.2 mm; with Geotrichum candidum it was 12 mm; in the test with Candida albicans it was 11 mm. Also, the “inhibition zone (IZ)” value (in the test on Pseudomonas aeruginosa [3]; with Escherichia coli [4]; in [5]) was “inactive” in each case.
As for `Cc1cc(C)n(/N=C/c2cc3ccccc3n3nnnc23)c(=O)c1C#N`, the zone of inhibition at 10000 µg/mL in the test with Staphylococcus aureus [1] was 18.6 mm; in the test with Bacillus subtilis [2] it was 17.3 mm; with Escherichia coli [4], 9.3 mm; in the test with Aspergillus fumigatus it was 11.2 mm; with Geotrichum candidum, 13.4 mm; in the test on Candida albicans it was 11.4 mm. Moreover, the “inhibition zone (IZ)” value (in the test on Pseudomonas aeruginosa [3]; in [5]) was “inactive” in each case.
`Cc1cc(C)n(N)c(=O)c1C#N`: the zone of inhibition at 10000 µg/mL amounted to 14 mm with Staphylococcus aureus [1], 17 mm in the test with Bacillus subtilis [2], 21.4 mm in the test on Pseudomonas aeruginosa [3] and 22.8 mm with Escherichia coli [4]. Moreover, the “inhibition zone (IZ)” value (in the test with Aspergillus fumigatus; in the test on Geotrichum candidum; in the test with Candida albicans; in [5]) was “inactive” each time.
Take `COc1ccc(-c2cc(-c3cccs3)nc3sc(C(=O)Nn4c(C)cc(C)c(C#N)c4=O)c(N)c23)cc1`: the zone of inhibition at 10000 µg/mL was determined as 13 mm in the test on Staphylococcus aureus [1]; 14.2 mm with Bacillus subtilis [2]; 11.1 mm in the test with Aspergillus fumigatus; 14 mm in the test on Geotrichum candidum; 10 mm in the test on Candida albicans. Moreover, the “inhibition zone (IZ)” value (in the test on Pseudomonas aeruginosa [3]; in the test with Escherichia coli [4]; in test [5]) was “inactive” each time.
On to `Cc1cc(C)n(/N=C/c2cc3ccccc3nc2Cl)c(=O)c1C#N`, for which the “inhibition zone (IZ)” value (in the test on Staphylococcus aureus [1]; with Bacillus subtilis [2]; in the test on Pseudomonas aeruginosa [3]; with Escherichia coli [4]; in test [5]) was “inactive” throughout. Moreover, the zone of inhibition at 10000 µg/mL in the test on Aspergillus fumigatus was 13.3 mm; in the test with Geotrichum candidum, 12.4 mm; with Candida albicans it was 10.2 mm.
As for `Cc1cc(C)n(/N=C/c2c(C)nn(-c3ccccc3)c2Cl)c(=O)c1C#N`, the “inhibition zone (IZ)” value (in the test with Staphylococcus aureus [1]; with Bacillus subtilis [2]; in the test with Pseudomonas aeruginosa [3]; in the test on Escherichia coli [4]; in test [5]) was “inactive” throughout. In addition, the zone of inhibition at 10000 µg/mL turned out to be 10.3 mm in the test on Aspergillus fumigatus, 11.5 mm in the test on Geotrichum candidum and 13.2 mm in the test on Candida albicans.
In the case of `Cc1ccc2c(c1)cc(/C=N/n1c(C)cc(C)c(C#N)c1=O)c1nnnn12`, the zone of inhibition at 10000 µg/mL with Staphylococcus aureus [1] was found to be 23.2 mm; with Bacillus subtilis [2], 24.3 mm; in the test with Escherichia coli [4], 11.2 mm; in the test on Aspergillus fumigatus, 15.2 mm; with Geotrichum candidum it was 18.4 mm; in the test on Candida albicans, 15.4 mm. Moreover, the “inhibition zone (IZ)” value (in the test with Pseudomonas aeruginosa [3]; in test [5]) was “inactive” in each case.
Consider `Cc1ccc2nc(Cl)c(/C=N/n3c(C)cc(C)c(C#N)c3=O)cc2c1`, for which the “inhibition zone (IZ)” value (in the test on Staphylococcus aureus [1]; in the test with Bacillus subtilis [2]; with Pseudomonas aeruginosa [3]; with Escherichia coli [4]; in test [5]) was “inactive” in each case. Besides, the zone of inhibition at 10000 µg/mL came to 14.5 mm in the test on Aspergillus fumigatus, 13.2 mm in the test with Geotrichum candidum and 12.4 mm in the test with Candida albicans.
